Data as given in ChEMBL document CHEMBL1132359, “Thiazolothiazepine inhibitors of HIV-1 integrase” (J Med Chem, 1999).

What was measured:
[1] = biological target: T1, Human immunodeficiency virus type 1 integrase (Human immunodeficiency virus 1, UniProt Q7ZJM1); test: Inhibition of the 3'-end joining activity of HIV-1 integrase
In short: (§1)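 Then 20 nM 5′-32P-labeled linear oligonucleotide substrate added and incubated a further 1 h. Products separated on denaturing 20% polyacrylamide/urea gel and quantified by phosphorimaging. IC50 read from a plot of percent inhibition versus concentration.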

CCRF-CEM [2] = test: The compound was tested for inhibitory activity against HIV-1; type: functional, cell-based; details: Homo sapiens
[3] = biological target: T1, Human immunodeficiency virus type 1 integrase; test: Inhibition of the 3'-processing activity of HIV-1 integrase; in short: as §1
CCRF-CEM [4] = test: Tested for cytotoxicity in CEM cells; type: functional; details: Homo sapiens
CCRF-CEM [5] = test: The compound was tested for cytotoxicity against HIV-1 infected CEM cells; type: functional; details: Homo sapiens
CCRF-CEM [6] = test: The compound was tested for inhibitory activity against HIV-1 infected CEM cells; type: functional, cell-based; details: Homo sapiens

T1 sequence (Q7ZJM1 whole entry): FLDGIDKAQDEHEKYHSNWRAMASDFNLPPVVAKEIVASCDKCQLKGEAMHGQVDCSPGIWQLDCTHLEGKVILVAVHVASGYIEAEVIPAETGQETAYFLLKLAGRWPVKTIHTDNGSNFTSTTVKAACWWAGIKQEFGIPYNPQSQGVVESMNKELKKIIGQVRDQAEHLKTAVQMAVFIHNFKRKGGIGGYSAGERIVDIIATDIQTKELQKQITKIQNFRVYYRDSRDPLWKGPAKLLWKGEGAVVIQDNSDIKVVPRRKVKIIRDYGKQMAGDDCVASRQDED

Structure (SMILES)	IC50 [1] [µM]	EC50 (CCRF-CEM [2]) [µM]	IC50 [3] [µM]	CC50 (CCRF-CEM [4]) [µM]	CC50 (CCRF-CEM [5]) [µM]	EC50 (CCRF-CEM [6]) [µM]
COc1cc2c(cc1OC)C(=O)N1CCCC1CS2 (stereo unspecified)	> 1000	> 200	> 1000	> 200		
COc1ccc2c(c1)C(=O)N1CSCC1C(=O)S2 (stereo unspecified)	155	> 200	155	> 200		
Cc1ccc2c(c1)C(=O)N1CCSC1C(=O)S2 (stereo unspecified)	55		64			
O=C1Sc2ccc(Cl)cc2C(=O)N2C[S+]([O-])CC12 (stereo unspecified)	280		260			
CC(=O)OC1Sc2ccccc2C(=O)N2CCCC12 (stereo unspecified)	> 1000	> 200	> 1000	> 200		
O=C1Sc2ccc(Cl)cc2C(=O)N2CSCC12 (stereo unspecified)	160	> 100	158	> 100		
O=C1Sc2ccccc2C(=O)N2CCSC12 (stereo unspecified)	146		110		> 200	107
COC1Sc2ccccc2C(=O)N2CCCC12 (stereo unspecified)	> 1000	> 200	> 1000	> 200		
O=C1Sc2ccccc2C(=O)N2CCCCC12 (stereo unspecified)	343	> 200	406	> 200		
O=C1Sc2ccccc2Cn2cccc21	300	146	590	> 200		
O=C1c2ccccc2SC(O)C2CCCN12 (stereo unspecified)	> 1000	> 200	> 1000	> 200		
COc1cc2c(cc1OC)C(=O)N1CCCC1C(=O)S2 (stereo unspecified)	> 1000	> 200	> 1000	> 200		
O=C1Sc2ccccc2C(=O)N2COCC12 (stereo unspecified)	> 333		> 333			
CN1CCN(Cc2ccc3n2Cc2ccccc2SC3c2ccccc2)CC1 (stereo unspecified)	> 1000		> 1000			
COc1cc2c(cc1OC)C(=O)N1CSCC1C(=O)S2 (stereo unspecified)	333	> 50	670	> 50		
O=C1Sc2ccc(Cl)cc2C(=O)N2CCSC12 (stereo unspecified)	120	> 50	151	> 50		

Structure (SMILES)	IC50 [1] [µM]	EC50 (CCRF-CEM [2]) [µM]	IC50 [3] [µM]	CC50 (CCRF-CEM [4]) [µM]	CC50 (CCRF-CEM [5]) [µM]	EC50 (CCRF-CEM [6]) [µM]
O=C1Sc2ccccc2C(=O)N2CSCC12 (stereo unspecified)	227	> 200	208	> 200		
O=C1Sc2ccc(Br)cc2C(=O)N2CCSC12 (stereo unspecified)	48		58			
O=C1Sc2ccccc2C(=O)N2C[S+]([O-])CC12 (stereo unspecified)	215		200			
O=C1c2ccccc2SC(O)(c2ccccc2)C2CCCN12 (stereo unspecified)	> 1000		> 1000			
O=C1Sc2cc3ccccc3cc2C(=O)N2CSCC12 (stereo unspecified)	100	280	92	> 316		
Cc1ccc2c(c1)C(=O)N1CSCC1C(=O)S2 (stereo unspecified)	63		52	35		
O=C1Sc2cc([N+](=O)[O-])ccc2C(=O)N2CSCC12 (stereo unspecified)	100	> 50	90	> 50		
CN(C)Cc1ccc2n1Cc1ccccc1SC2c1ccc(F)cc1 (stereo unspecified)	> 1000		> 1000			
O=C1c2ccccc2SCC2CSC(c3ccccc3)N12 (stereo unspecified)	376		372			
CCOC(=O)C1Sc2ccccc2Cn2cccc21 (stereo unspecified)	> 1000		> 1000			
CN1CCN(C2Sc3ccccc3C(=O)N3CCCC23)CC1 (stereo unspecified)	> 1000	> 125	> 1000	> 125		
O=C1Sc2cc3ccccc3cc2C(=O)N2CCSC12 (stereo unspecified)	47	60	40	> 316		
O=C1Sc2ccc(Br)cc2C(=O)N2CSCC12 (stereo unspecified)	74	> 200	87	> 200		
COc1ccc2c(c1)C(=O)N1C[S+]([O-])CC1C(=O)S2 (stereo unspecified)	142		84.5			
Cc1ccc2c(c1)C(=O)N1CC[S+]([O-])C1C(=O)S2 (stereo unspecified)	590	> 100	590	> 100		
